Measurements as given in PMC4068216 (ACS Chemical Biology, 2014).

Legend:
[1] = tested on: LAT1; conditions: only tested on LAT1 and LAT2; cited from earlier work
[2] = tested on: HT-29 colorectal adenocarcinoma cell; conditions: in vitro and in vivo; cited from earlier work
[3] = tested on: LNCaP cells; assay: BrdU incorporation assay in LNCaP cells; format: cell-based, human; conditions: BCH 10 mM, ESK242 and ESK246 50 μM, 22 h then BrdU 2 h
Outline: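 LNCaP cells (2 × 10^5 per 6-well) adhered overnight, were serum-starved, then exposed to test compound, DMSO vehicle or BCH for 22 h. BrdU (150 μg/mL) was added for a further 2 h. Cells were detached, fixed and stained with APC anti-BrdU (1:50) and 7-AAD, then analysed by flow cytometry. Three separate experiments; one-way ANOVA.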

[4] = target: T1, LAT3 (Homo sapiens, UniProt O75387); assay: [3H]-L-leucine uptake assay in LNCaP cells; format: cell-based
T1 sequence (O75387 1-559): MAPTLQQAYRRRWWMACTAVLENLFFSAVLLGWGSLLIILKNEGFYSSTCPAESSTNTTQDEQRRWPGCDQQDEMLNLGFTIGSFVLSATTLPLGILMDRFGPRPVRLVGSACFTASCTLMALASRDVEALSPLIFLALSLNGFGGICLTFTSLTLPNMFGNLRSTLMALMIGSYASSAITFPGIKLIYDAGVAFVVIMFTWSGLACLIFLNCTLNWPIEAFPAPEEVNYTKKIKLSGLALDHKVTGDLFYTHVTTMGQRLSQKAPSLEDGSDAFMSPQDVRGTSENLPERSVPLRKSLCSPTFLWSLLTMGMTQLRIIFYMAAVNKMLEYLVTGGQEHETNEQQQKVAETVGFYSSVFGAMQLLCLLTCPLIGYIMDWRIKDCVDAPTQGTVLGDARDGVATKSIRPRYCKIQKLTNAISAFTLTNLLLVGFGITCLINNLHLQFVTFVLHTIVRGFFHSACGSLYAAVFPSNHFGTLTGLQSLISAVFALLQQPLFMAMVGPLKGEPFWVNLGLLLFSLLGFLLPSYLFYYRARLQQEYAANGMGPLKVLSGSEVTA
Outline: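 Dose–response: LNCaP cells (3 × 10^4/well) took up 0.3 μCi [3H]-L-leucine (200 nM) in leucine-free RPMI with 10% dialysed FBS for 15 min at 37 °C. Screen: 10^4 cells/well in HBSS with 10% dialysed FBS and 50 mM L-glutamine, added onto preloaded fractions, n = 1 per fraction. Controls were 0.5% DMSO and 10 mM BCH. Cells were filter-harvested for scintillation counting.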

[5] = substrate: CC(C)C[C@H](N)C(=O)O; assay: [3H]-L-leucine uptake in Xenopus laevis oocytes expressing LAT3; format: cell-based, human; conditions: other: no inhibitor, pH 7.5

With Nc1cc(COc2c(Cl)cc(C[C@H](N)C(=O)O)cc2Cl)c2oc(-c3ccccc3)nc2c1 [JPH203/KYT-0353] as the molecule, how does the “selectivity, LAT1 versus LAT2” value [1] read?
Its value is “selectivity for LAT1-mediated transport”.

And the HT-29 cell growth [2]?
Its HT-29 cell growth is “suppression of HT-29 colorectal adenocarcinoma cell growth in vitro and in vivo”.

With NC1(C(=O)O)CC2CCC1C2 (stereo not shown) [BCH, 2-aminobicyclo[2.2.1]heptane-2-carboxylic acid] as the molecule, how does the BrdU incorporation [3] read?
The BrdU incorporation was 14.7%.

And the “BrdU incorporation relative to control” value [3]?
Its value is 51.6 % of control.

What about the IC50 [4] of the same molecule?
The IC50 was 4.06 ± 0.0011 mM.

What about the leucine uptake ([4]; high-throughput screen, positive control 10 mM, LNCaP cells) of the same molecule?
Its leucine uptake is 30–40 % of control.

B1: LAT3 (Homo sapiens) (protein)
chain: MAPTLQQAYRRRWWMACTAVLENLFFSAVLLGWGSLLIILKNEGFYSSTCPAESSTNTTQDEQRRWPGCDQQDEMLNLGFTIGSFVLSATTLPLGILMDRFGPRPVRLVGSACFTASCTLMALASRDVEALSPLIFLALSLNGFGGICLTFTSLTLPNMFGNLRSTLMALMIGSYASSAITFPGIKLIYDAGVAFVVIMFTWSGLACLIFLNCTLNWPIEAFPAPEEVNYTKKIKLSGLALDHKVTGDLFYTHVTTMGQRLSQKAPSLEDGSDAFMSPQDVRGTSENLPERSVPLRKSLCSPTFLWSLLTMGMTQLRIIFYMAAVNKMLEYLVTGGQEHETNEQQQKVAETVGFYSSVFGAMQLLCLLTCPLIGYIMDWRIKDCVDAPTQGTVLGDARDGVATKSIRPRYCKIQKLTNAISAFTLTNLLLVGFGITCLINNLHLQFVTFVLHTIVRGFFHSACGSLYAAVFPSNHFGTLTGLQSLISAVFALLQQPLFMAMVGPLKGEPFWVNLGLLLFSLLGFLLPSYLFYYRARLQQEYAANGMGPLKVLSGSEVTA
Which Km [5] does the source give for B1 here?
The Km was 6.3 ± 0.5 mM.
